Test results taken from ChEMBL document CHEMBL1124311, “Synthesis and antiallergy activity of 4-(diarylhydroxymethyl)-1-[3-(aryloxy)propyl]piperidines and structurally related compounds” (J Med Chem, 1989).
Calls of active or inactive are those of the source. The rule behind the calls is not given here.

Columns and labels:
[1] = system: Rattus norvegicus; assay: Oral antiallergy activity in the passive foot anaphylaxis (PFA) model of rat, at a dose of 10 (mg/kg); Activity equal to positive control group; format: functional, organism-based
[2] = system: Rattus norvegicus; assay: Oral antiallergy activity in the passive foot anaphylaxis (PFA) model of rat, at a dose of 3.16 (mg/kg); not significantly different from negative control group; format: functional, organism-based
[3] = system: Rattus norvegicus; assay: Oral antiallergy activity in the passive foot anaphylaxis (PFA) model of rat, at a dose of 10 (mg/kg); Activity greater than positive control group; format: functional, organism-based
[4] = system: Rattus norvegicus; assay: Oral antiallergy activity in the passive foot anaphylaxis (PFA) model of rat, at a dose of 3.16 (mg/kg); Activity equal to positive control group; format: functional, organism-based
[5] = system: Rattus norvegicus; assay: Oral antiallergy activity in the passive foot anaphylaxis (PFA) model of rat, at a dose of 1.0 (mg/kg); not significantly different from negative control group; format: functional, organism-based
[6] = organism: Cavia porcellus; assay: Oral antiallergy activity in the guinea pig anaphylaxis (GPA) model, at a pretreatment time of 1 h; format: functional; settings: read-out: PD50
Method in brief: (§1)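 Fasted, sensitized Dunkin-Hartley guinea pigs, randomized into control (N = 8) and test (N = 4) groups, dosed by gavage at 10 mL/kg in 0.5% Tween 80 in water; theophylline 100 mg/kg po as reference. At the stated pretreatment time, each animal was exposed to aerosolized 1% (w/v) egg albumin at 10 L air/min for up to 5 min. Protection meant no collapse within 5 min. PD50 was calculated by Litchfield–Wilcoxon.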

[7] = organism: Cavia porcellus; assay: Oral antiallergy activity in the guinea pig anaphylaxis (GPA) model, at a pretreatment time of 24 h; format: functional; settings: read-out: PD50; method in brief: as §1
[8] = biological target: Histamine H1 receptor (Cavia porcellus, UniProt P31389); assay: Inhibitory activity against Tritiated [3H]- mepyramine binding to histamine H1 receptor in guinea pig cerebral cortex; format: tissue-based
Sequence of Histamine H1 receptor (P31389 whole entry): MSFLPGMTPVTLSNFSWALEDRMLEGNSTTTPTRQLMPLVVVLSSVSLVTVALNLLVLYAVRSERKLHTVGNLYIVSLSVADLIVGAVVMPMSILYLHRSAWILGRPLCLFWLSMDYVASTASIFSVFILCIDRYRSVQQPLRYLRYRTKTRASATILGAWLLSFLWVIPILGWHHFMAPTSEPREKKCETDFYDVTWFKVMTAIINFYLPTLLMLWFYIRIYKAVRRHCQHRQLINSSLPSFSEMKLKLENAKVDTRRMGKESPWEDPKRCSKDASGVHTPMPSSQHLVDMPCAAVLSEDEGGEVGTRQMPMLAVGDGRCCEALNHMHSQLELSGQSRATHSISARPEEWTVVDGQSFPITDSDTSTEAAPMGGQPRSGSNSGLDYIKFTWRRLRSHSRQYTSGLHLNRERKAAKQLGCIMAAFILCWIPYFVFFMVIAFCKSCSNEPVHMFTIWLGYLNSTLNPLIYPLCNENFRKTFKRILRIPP
Method in brief: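 Guinea pig (Dunkin-Hartley) cerebral cortex homogenized in cold 50 mM Na-K phosphate pH 7.5, centrifuged at 48000g three times, resuspended 30 mL buffer/g tissue. Six concentrations (1e-5 to 1e-10 M) run in triplicate. IC50 derived by regression of logit % control binding vs log concentration.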

[9] = organism: Cavia porcellus; assay: Oral antiallergy activity in the guinea pig anaphylaxis (GPA) model of, at a pretreatment time of 5 h; format: functional; settings: read-out: PD50; method in brief: as §1
[10] = system: Rattus norvegicus; assay: Oral antiallergy activity in the passive foot anaphylaxis (PFA) model of rat, at a dose of 3.16 (mg/kg); Activity between positive and negative control groups; format: functional, organism-based
[11] = system: Rattus norvegicus; assay: Oral antiallergy activity in the passive foot anaphylaxis (PFA) model of rat, at a dose of 1.0 (mg/kg); Activity between positive and negative control groups; format: functional, organism-based
[12] = system: Rattus norvegicus; assay: Oral antiallergy activity in the passive foot anaphylaxis (PFA) model of rat, at a dose of 0.5 (mg/kg); not significantly different from negative control group; format: functional, organism-based
[13] = system: Rattus norvegicus; assay: Oral antiallergy activity in the passive foot anaphylaxis (PFA) model of rat, at a dose of 0.5 (mg/kg); Activity between positive and negative control groups; format: functional, organism-based
[14] = system: Rattus norvegicus; assay: Oral antiallergy activity in the passive foot anaphylaxis (PFA) model of rat, at a dose of 3.16 (mg/kg); Activity greater than positive control group; format: functional, organism-based
[15] = system: Rattus norvegicus; assay: Oral antiallergy activity in the passive foot anaphylaxis (PFA) model of rat, at a dose of 10 (mg/kg); Activity between positive and negative control groups; format: functional, organism-based
[16] = system: Rattus norvegicus; assay: Oral antiallergy activity in the passive foot anaphylaxis (PFA) model of rat, at a dose of 1.0 (mg/kg); format: functional, organism-based

Q: Which PFA [1] does the source give for `COc1ccc(OCCCN2CCC(C(O)(c3ccc(F)cc3)c3ccc(F)cc3)CC2)cc1` here?
A: Activity equal to positive control group

Q: What about the PFA [2] of the same compound?
A: Activity equal to positive control group

Q: `CC(C)C(=O)c1ccc(OCCCN2CCC(C(O)(c3ccc(F)cc3)c3ccc(F)cc3)CC2)cc1` was tested. Which PFA [3] did it give?
A: Activity greater than positive control group

Q: And the PFA [2]?
A: Activity greater than positive control group

Q: With `COc1cc(C(C)=O)ccc1OCCCCN1CCC(C(O)(c2ccc(F)cc2)c2ccc(F)cc2)CC1` as the compound, how does the PFA [4] read?
A: Activity equal to positive control group

Q: With `Oc1ccccc1OCCCN1CCC(C(O)(c2ccc(F)cc2)c2ccc(F)cc2)CC1` as the compound, how does the PFA [1] read?
A: Activity equal to positive control group

Q: And the PFA [2]?
A: Activity equal to positive control group

Q: Which PFA [5] does the source give for `CCC(=O)c1ccc(OCCCN2CCC(C(O)(c3ccc(F)cc3)c3ccc(F)cc3)CC2)cc1` here?
A: Activity equal to positive control group

Q: What about the PFA [3] of the same compound?
A: Activity equal to positive control group

Q: And the PFA [4]?
A: Activity equal to positive control group

Q: Which results are given for `COc1cc(C(C)=O)ccc1OCCCN1CCC(C(O)(c2ccc(F)cc2)c2ccc(F)cc2)CC1`?
A: ED50 [6]: 1.78 mg/kg; ED50 [7]: 0.78 mg/kg; IC50 [8]: 8 nM; PFA [5]: inactive; PFA [3]: Active; PFA [4]: Active; ED50 [9]: 0.18 mg/kg

Q: `O=C(O)Cc1ccc(OCCCN2CCC(C(O)(c3ccc(F)cc3)c3ccc(F)cc3)CC2)cc1` was tested. Which PFA [5] did it give?
A: Activity between positive and negative control groups

Q: What about the PFA [1] of the same compound?
A: Activity between positive and negative control groups

Q: What about the PFA [10] of the same compound?
A: Activity between positive and negative control groups

Q: How did the PFA [11] turn out when `COC(=O)CCc1ccc(OCCCN2CCC(C(O)(c3ccc(F)cc3)c3ccc(F)cc3)CC2)cc1` was run?
A: Activity between positive and negative control groups

Q: What about the PFA [3] of the same compound?
A: Activity between positive and negative control groups

Q: And the PFA [12]?
A: Activity between positive and negative control groups

Q: And the PFA [10]?
A: Activity between positive and negative control groups

Q: `OC(c1ccc(F)cc1)(c1ccc(F)cc1)C1CCN(CCCOc2ccccc2)CC1` was tested. Which PFA [4] did it give?
A: Activity equal to positive control group

Q: What does the source list for `CC(C)Oc1ccccc1OCCCN1CCC(C(O)(c2ccc(F)cc2)c2ccc(F)cc2)CC1`?
A: PFA [11]: Activity between positive and negative control groups; PFA [10]: Activity between positive and negative control groups

Q: Which PFA [3] does the source give for `CC(=O)Cc1ccc(OCCCN2CCC(C(O)(c3ccc(F)cc3)c3ccc(F)cc3)CC2)cc1` here?
A: Activity greater than positive control group

Q: And the PFA [2]?
A: Activity greater than positive control group

Q: What does the source list for `CSc1ccc(OCCCN2CCC(C(O)(c3ccc(F)cc3)c3ccc(F)cc3)CC2)cc1`?
A: PFA [1]: Activity equal to positive control group; PFA [2]: Activity equal to positive control group

Q: For `CC(=O)Nc1ccc(OCCCN2CCC(C(O)(c3ccc(F)cc3)c3ccc(F)cc3)CC2)cc1`, which PFA [5] is on record?
A: Activity equal to positive control group

Q: What about the PFA [3] of the same compound?
A: Activity equal to positive control group

Q: And the PFA [4]?
A: Activity equal to positive control group

Q: What does the source list for `CNC(=O)Nc1ccc(OCCCN2CCC(C(O)(c3ccc(F)cc3)c3ccc(F)cc3)CC2)cc1`?
A: PFA [1]: Activity equal to positive control group; PFA [2]: Activity equal to positive control group

Q: `COc1cc(C(C)=O)ccc1OCCCN1CCC(=C(c2ccccc2)c2ccccc2)CC1` was tested. Which PFA [4] did it give?
A: Activity equal to positive control group

Q: What does the source list for `CCOC(=O)c1ccc(OCCCN2CCC(C(O)(c3ccc(F)cc3)c3ccc(F)cc3)CC2)cc1.Cl`?
A: ED50 [6]: 1 mg/kg; ED50 [7]: 0.37 mg/kg; IC50 [8]: 956 nM; PFA [11]: Weak activity; PFA [13]: Weak activity; PFA [14]: Active; ED50 [9]: 0.44 mg/kg

Q: Which PFA [1] does the source give for `CS(=O)(=O)c1ccc(OCCCN2CCC(C(O)(c3ccc(F)cc3)c3ccc(F)cc3)CC2)cc1` here?
A: Activity equal to positive control group

Q: What about the PFA [2] of the same compound?
A: Activity equal to positive control group

Q: `CCNCCc1ccc(CN(CC)c2cc(OC)ccc2[C@@H]2CCc3cc(O)ccc3C2)cc1` was tested. Which PFA [5] did it give?
A: Activity between positive and negative control groups

Q: And the PFA [10]?
A: Activity between positive and negative control groups

Q: How did the PFA [5] turn out when `Cc1cccc(OCCCN2CCC(C(O)(c3ccc(F)cc3)c3ccc(F)cc3)CC2)c1` was run?
A: Activity between positive and negative control groups

Q: What about the PFA [15] of the same compound?
A: Activity between positive and negative control groups

Q: And the PFA [10]?
A: Activity between positive and negative control groups

Q: How did the PFA [1] turn out when `CC(C)(C)C(=O)c1ccc(OCCCN2CCC(C(O)(c3ccc(F)cc3)c3ccc(F)cc3)CC2)cc1` was run?
A: Activity equal to positive control group

Q: What about the PFA [2] of the same compound?
A: Activity equal to positive control group

Q: With `O=C(O)c1ccc(OCCCN2CCC(C(O)(c3ccc(F)cc3)c3ccc(F)cc3)CC2)cc1` as the compound, how does the PFA [13] read?
A: Activity between positive and negative control groups

Q: And the PFA [10]?
A: Activity between positive and negative control groups

Q: And the PFA [16]?
A: Activity between positive and negative control groups

Q: `CCc1ccc(OCCCN2CCC(C(O)(c3ccc(F)cc3)c3ccc(F)cc3)CC2)cc1` was tested. Which PFA [5] did it give?
A: Activity between positive and negative control groups

Q: And the PFA [1]?
A: Activity between positive and negative control groups

Q: What about the PFA [10] of the same compound?
A: Activity between positive and negative control groups

Q: What does the source list for `COc1ccccc1OCCCN1CCC(C(O)(c2ccc(F)cc2)c2ccc(F)cc2)CC1`?
A: PFA [11]: Activity between positive and negative control groups; PFA [10]: Activity between positive and negative control groups

Q: Which PFA [5] does the source give for `CC(=O)c1ccc(OCCCN2CCC(C(O)(c3ccc(F)cc3)c3ccc(F)cc3)CC2)cc1` here?
A: Activity equal to positive control group

Q: What about the PFA [3] of the same compound?
A: Activity equal to positive control group

Q: What about the PFA [4] of the same compound?
A: Activity equal to positive control group

Q: Which PFA [5] does the source give for `CN(C)C(=O)c1ccc(OCCCN2CCC(C(O)(c3ccc(F)cc3)c3ccc(F)cc3)CC2)cc1` here?
A: Activity between positive and negative control groups

Q: And the PFA [3]?
A: Activity between positive and negative control groups

Q: And the PFA [10]?
A: Activity between positive and negative control groups

Q: How did the PFA [5] turn out when `CCOC(=O)c1ccccc1OCCCN1CCC(C(O)(c2ccc(F)cc2)c2ccc(F)cc2)CC1` was run?
A: Activity between positive and negative control groups

Q: And the PFA [15]?
A: Activity between positive and negative control groups

Q: What about the PFA [10] of the same compound?
A: Activity between positive and negative control groups

Q: Which results are given for `O=C(O)CCc1ccc(OCCCN2CCC(C(O)(c3ccc(F)cc3)c3ccc(F)cc3)CC2)cc1`?
A: PFA [11]: Activity between positive and negative control groups; PFA [3]: Activity between positive and negative control groups; PFA [12]: Activity between positive and negative control groups; PFA [4]: Activity between positive and negative control groups

Q: How did the PFA [11] turn out when `NC(=O)c1ccc(OCCCN2CCC(C(O)(c3ccc(F)cc3)c3ccc(F)cc3)CC2)cc1` was run?
A: Activity between positive and negative control groups

Q: What about the PFA [3] of the same compound?
A: Activity between positive and negative control groups

Q: What about the PFA [12] of the same compound?
A: Activity between positive and negative control groups

Q: What about the PFA [10] of the same compound?
A: Activity between positive and negative control groups

Q: How did the PFA [5] turn out when `Nc1ccc(OCCCN2CCC(C(O)(c3ccc(F)cc3)c3ccc(F)cc3)CC2)cc1` was run?
A: Activity between positive and negative control groups

Q: What about the PFA [3] of the same compound?
A: Activity between positive and negative control groups

Q: What about the PFA [10] of the same compound?
A: Activity between positive and negative control groups

Q: Which ED50 [6] does the source give for `COc1cc(C(C)=O)ccc1OCCCN1CCC(C(O)(c2ccccc2)c2ccccc2)CC1` here?
A: 0.57 mg/kg

Q: And the ED50 [7]?
A: 1.4 mg/kg

Q: What about the IC50 [8] of the same compound?
A: 42 nM

Q: And the PFA [5]?
A: inactive

Q: And the PFA [3]?
A: Active

Q: What about the PFA [4] of the same compound?
A: Active

Q: And the ED50 [9]?
A: 0.35 mg/kg

Q: With `CCOC(=O)Nc1ccc(OCCCN2CCC(C(O)(c3ccc(F)cc3)c3ccc(F)cc3)CC2)cc1` as the compound, how does the PFA [5] read?
A: Activity equal to positive control group

Q: And the PFA [3]?
A: Activity equal to positive control group

Q: And the PFA [4]?
A: Activity equal to positive control group

Q: Which PFA [4] does the source give for `COc1cc(C(C)=O)ccc1OCCCN1CCC(C(O)(c2ccccc2)c2ccc(F)cc2)CC1` (centres undefined) here?
A: Activity equal to positive control group

Q: With `COC(=O)c1ccc(OCCCN2CCC(C(O)(c3ccc(F)cc3)c3ccc(F)cc3)CC2)cc1` as the compound, how does the ED50 [6] read?
A: 0.72 mg/kg

Q: What about the ED50 [7] of the same compound?
A: 2.04 mg/kg

Q: What about the IC50 [8] of the same compound?
A: 63 nM

Q: What about the PFA [11] of the same compound?
A: Weak activity

Q: And the PFA [12]?
A: inactive

Q: And the PFA [14]?
A: Active

Q: And the ED50 [9]?
A: 0.32 mg/kg
